Most compounds without a hit are left out; they make up all but 5.1% or so of the library.
NF-kB neuron act = compounds increasing NF-kB expression in human neuronal cells; NF-kB reporter expression; active compounds read high; fold change at 12.5 µM; 190,000 compounds, 1.6% hits; AID 1239; in the data active = fold change above about 3.3
STAT3 blocker = reduces IL-6 driven STAT3 reporter signal; 190,000 compounds, 0.89% hits; U3A cells, IL-6 STAT3-luciferase reporter, luminescence; host cell line lacks STAT1; AID 862; inhibition, % at 5.5 µM;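 active = inhibition above the mean inhibition across all screened compounds plus 3 SD, cut at about 44% in these data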;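 also: 0% = DMSO only wells and 100% = 100 µM nifuroxazide control wells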
STAT1 activator = increases IFN-gamma driven STAT1 reporter signal | NIH 3T3 STAT1-luciferase reporter, luminescence; 100% = IFN-gamma alone, no compound | activation (% of control), % at 5.5 µM | 200,000 compounds, 2.6% hits | AID 932;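 active = activation above the screen-wide mean activation plus 3 SD, cut at about 130% in these data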;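 also: raw ratio to IFN-gamma control signal so 100% means no change and 0% no light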
APP 5'UTR act = activates APP 5'UTR luciferase reporter | SH-SY5Y APP 5'UTR luciferase reporter, luminescence; zero percent = DMSO vehicle wells | activation, % at 2 µM | 190,000 compounds, 1% hits | AID 1276;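 active = activation above a set limit, based on mean plus 3 SD of controls, cut at about 140% in these data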
STAT1 blocker = STAT1 signaling inhibition | NIH 3T3 STAT1-luciferase reporter, IFN-gamma, luminescence | inhibition, % at 5.5 µM | 200,000 compounds, 0.35% hits;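 active = inhibition above a set limit, the mean inhibition across all tested compounds plus 3 SD, cut at about 34% in these data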;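 also: 0% = IFN-gamma with DMSO and 100% = IFN-gamma with 300 µM nifuroxazide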
STAT3 act = activators of IL-6 induced STAT3 signaling | U3A cells, IL-6 STAT3-luciferase reporter, luminescence; 100% = signal with IL-6 EC80 alone | activation (% of control), % at 5.6 µM | 190,000 compounds, 0.91% hits;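 active = activation above the screen-wide mean of compound activation plus 3 SD, cut at about 130% in these data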;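 also: 0% = background luminescence of wells with medium and substrate only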
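Material: human U3A cells carrying STAT3-luciferase construct. Measured by: reporter luminescence signal. Timing: compound 1 h, then IL-6 6 h at 37 °C.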
The depositor's hits bear a star; · = not tested or not shown.

SMILES	NF-kB neuron act	STAT3 blocker	STAT1 activator	APP 5'UTR act	STAT1 blocker	STAT3 act
NS(=O)(=O)c1ccc(CCNC(=O)NC2(C(F)(F)F)Oc3ccccc3O2)cc1	3.85*	0.3	116.6	-24.7	-18.1	102.8
S=C(NCc1ccco1)Nc1ccc(Oc2ccccc2)cc1	1.31	-2.4	107.7	43.6	-10.2	106.0
COc1ccc(NC(=S)N2CCCCCC2)cc1OC	1.1	4.3	89.6	11.8	9.2	102.5
Cc1cc(C)c(C(=O)COC(=O)c2cc([N+](=O)[O-])ccc2NCCO)cc1C	0.84	-6.3	102.9	3.1	-3.2	110.7
CCOC(=O)c1ccccc1N/C=C/C(=O)c1ccccc1	·	4.6	116.2	12.8	-17.5	104.4
Cc1nc(Nc2nc3ccccc3o2)nc(C)c1C	2.8	41.4	117.3	143.0*	-18.9	67.4
Cc1ccc2nc(-c3ccsc3)c(NC3CCCC3)n2c1	1.21	-2.6	100.8	8.5	-1.9	103.2
Cc1csc(NC(=O)c2ccc(OCC3CCCO3)cc2)n1 (stereo not given)	4.78*	60.6*	43.9	160.0*	59.6*	50.6
COc1ccc(N=c2scc(-c3ccc(S(=O)(=O)N4CCOCC4)cc3)n2CCCO)cc1	0.72	43.6*	76.0	10.8	24.8	67.6
O=C(CC(Nc1ccc(F)cc1)C(=O)O)c1ccccc1 (stereo not given)	5.71*	53.9*	148.2*	88.6	-52.3	55.0
C(=N\NC1=Nc2cccc3cccc1c23)/c1cccnc1	1.03	-27.4	150.1*	73.8	-54.2	131.4
O=C(CC(C(=O)O)c1c[nH]c2ccccc12)c1ccccc1 (stereo not given)	1.06	-33.9	103.4	-3.0	-3.8	135.6*
Cc1cccc(NC(=O)Nc2ccc([N+](=O)[O-])cc2)n1	1.09	11.8	133.9*	15.4	-36.0	90.4
O=C1NC(=O)/C(=C\c2ccc(Oc3cnccn3)cc2)S1	2.16	-34.6	139.7*	32.7	-42.8	129.0
C[C@@H](O)C1NC(=O)[C@H](CCCCN)NC(=O)c2cc([N+](=O)[O-])cc(I)c2NCCC[C@@H](C(N)=O)NC1=O (stereo not given in full)	1.24	-1.6	99.7	6.4	0.4	99.0
COc1cc(/C=N/N=C2/NC(=O)C(CC(=O)O)S2)ccc1OCc1ccc(Cl)cc1 (stereo not given)	2.5	-6.1	129.5*	84.2	-33.0	107.0
Cc1cc(/C=N\NC(=O)CC(=O)NC2CCCCC2)c(C)n1-c1ccc(Cl)c(Cl)c1	0.96	4.2	104.9	8.8	-5.5	105.2
O=C(Nc1ccc2cn[nH]c2c1)c1c(Cl)cccc1Cl	0.88	20.0	95.2	12.1	5.2	80.5
Cc1cc(C(F)(F)F)nc(SCCN2CCOCC2)c1C#N	1.23	6.6	82.6	2.2	16.8	97.2
Cc1nc2sc(C(=O)Nc3ccccc3)c(N)c2c(C)c1[N+](=O)[O-]	1.74	-27.5	125.8	167.9*	-25.3	128.4
Cc1cc2nnc(SCC(=O)N(C)C3CCS(=O)(=O)C3)n2c2ccccc12 (stereo not given)	1.13	8.3	97.4	12.3	2.9	93.2
c1ccc(-c2ccc(-c3cnc4n3CCCCC4)cc2)cc1	1.8	12.4	114.4	29.9	-18.3	89.7
COc1ccc(-c2cn3cc(Br)cnc3n2)cc1	2.17	15.6	134.6*	100.4	-39.7	90.2
Cc1ccc(S(=O)(=O)c2ccc(Cl)cc2)cc1S(=O)(=O)N(C)CC(=O)O	1.19	-8.0	99.8	16.5	0.2	106.8
CCO[C@@H]1OC(C(=O)N2CCN(Cc3ccccc3)CC2)=C[C@H](c2csc3ccccc23)[C@H]1CCCO	0.61	·	111.2	20.3	-10.4	·
SMILES	NF-kB neuron act	STAT3 blocker	STAT1 activator	APP 5'UTR act	STAT1 blocker	STAT3 act
CC(=O)c1sc(N/N=C2\CC3CC2C(C)C3(C)C)nc1C (stereo not given)	1.89	9.6	131.0*	56.7	-37.0	96.4
N/C(=N\OC(=O)Cc1ccc(Cl)cc1)c1ccncc1	1.17	10.8	96.6	-3.1	2.2	95.3
CN(C)C(=O)C(NC(=O)c1ccccc1)=C(Cl)Cl	1.04	1.2	96.2	-2.2	2.6	100.7
Cc1cc2nc(-c3ccc(SCC(=O)N4CCc5ccccc54)nc3)[nH]c2cc1C	1.5	-35.6	139.1*	110.0	-43.7	137.5*
O=[N+]([O-])c1ccc2nc(-c3ccccc3[N+](=O)[O-])[nH]c2c1	2.36	6.1	125.6	1.0	-29.5	96.7
Cc1ccc(-n2ncc3c(=O)n(CC(=O)NC4CCCCC4)cnc32)cc1	1.04	2.0	100.4	-2.5	-0.5	102.8
CN1CCN/C1=C(/C(Cl)=C(Cl)Cl)[N+](=O)[O-]	1.09	-8.1	101.2	-9.0	-1.8	108.6

High-throughput results: PubChem, several laboratories
